Publication PMC2099187 (The Journal of Cell Biology, 2007)
“Also recorded” adds a separate entry of the source. Where a SMILES comes first, the peptide text is derived from it.

Columns and labels:
[1] = molecular target: T1, recombinant human (rh) ECE-1 (Homo sapiens, UniProt P42892); test: Peptide degradation by rhECE-1; format: biochemical; conditions: for Degradation of peptide by 83 nM rhECE-1 at pH 5.5 or 7.4: 50 mM MES-KOH pH 5.5 or 50 mM Tris-HCl pH 7.4, up to 480 min
T1 sequence (P42892 1-770): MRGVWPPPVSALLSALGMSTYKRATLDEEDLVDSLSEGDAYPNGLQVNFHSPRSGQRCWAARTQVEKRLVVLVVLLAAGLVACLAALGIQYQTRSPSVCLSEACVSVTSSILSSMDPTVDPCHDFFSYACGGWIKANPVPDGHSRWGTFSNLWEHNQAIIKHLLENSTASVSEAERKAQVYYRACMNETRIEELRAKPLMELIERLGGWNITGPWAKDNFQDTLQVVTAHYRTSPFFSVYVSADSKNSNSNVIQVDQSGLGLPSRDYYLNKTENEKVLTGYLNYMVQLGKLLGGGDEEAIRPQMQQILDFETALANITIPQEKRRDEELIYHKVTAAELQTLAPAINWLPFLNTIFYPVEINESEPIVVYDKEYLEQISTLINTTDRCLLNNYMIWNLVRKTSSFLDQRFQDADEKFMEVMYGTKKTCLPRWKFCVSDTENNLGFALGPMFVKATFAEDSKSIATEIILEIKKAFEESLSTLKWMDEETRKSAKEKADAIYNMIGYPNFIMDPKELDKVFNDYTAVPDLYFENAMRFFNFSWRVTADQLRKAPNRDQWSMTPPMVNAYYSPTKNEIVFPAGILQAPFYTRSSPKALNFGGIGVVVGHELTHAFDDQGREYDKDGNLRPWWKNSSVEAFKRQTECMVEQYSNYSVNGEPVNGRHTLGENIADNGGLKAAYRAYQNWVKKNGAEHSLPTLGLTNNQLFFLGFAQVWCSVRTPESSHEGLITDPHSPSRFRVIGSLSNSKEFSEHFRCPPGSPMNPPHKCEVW
Procedure, shortened: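 Where used, the ECE-1 inhibitor (100 μM) was preincubated with enzyme on ice for 30 min at matching pH before substrate was added. Products were resolved by reversed-phase HPLC and identified by MALDI TOF/TOF mass spectrometry.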

HEK-CLR-RAMP1 cells [2] = test: Endocytosis and degradation of internalized 125I-His8-CGRP; format: cell-based, human; conditions: 30 min after internalization; SM-19712 10 μM, bafilomycin A1 0.15 or 1 μM
[3] = system: HEK-CLR-RAMP1+βARR2-GFP cells; test: Trafficking and colocalization of β-arrestin2-GFP and CLR/RAMP1; format: cell-based, human; conditions: recovery up to 4 h in CGRP-free medium
Procedure, shortened: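 HEK-CLR-RAMP1 cells transiently transfected with β-arrestin2-GFP had surface CLR (HA11) and RAMP1 (Myc) labelled. Cells were given CGRP (2 min to 1 h), washed, and recovered in CGRP-free medium for 1–4 h. SM-19712 10 μM, bafilomycin A1 0.15 or 1 μM, or DMSO was preincubated 20–60 min and kept throughout. After PFA fixation and confocal imaging, β-arrestin2/CLR endosomal colocalization coefficient was measured at 4 h recovery.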

HEK cells = test: BK-induced Ca2+ signaling, desensitization and resensitization; format: cell-based, human; conditions: SM-19712 10 μM; for Effect on response to a single BK challenge ([Ca2+]i): BK 100 nM, thiorphan 1 μM, phosphoramidon 1 μM
Procedure, shortened: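 HEK cells with native B2R were loaded with Fura-2AM and [Ca2+]i read at 37°C, on coverslips or in suspension. Cells were preincubated with BK 100 nM or vehicle (10 min, 37°C), washed, recovered 0–120 min, then rechallenged with BK 100 nM. SM-19712 10 μM, bafilomycin A1 0.15 or 1 μM, or DMSO was preincubated 20–60 min and kept in buffers throughout.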

CLR/RAMP1 = CLR/RAMP1 (Rattus norvegicus, UniProt Q63118+Q9JJ74); test: pH dependency of 125I-CGRP binding to CLR/RAMP1 membranes; conditions: pH 5.5, relative to pH 7.5 (100%)
Sequence of CLR/RAMP1 (Q63118 24-464): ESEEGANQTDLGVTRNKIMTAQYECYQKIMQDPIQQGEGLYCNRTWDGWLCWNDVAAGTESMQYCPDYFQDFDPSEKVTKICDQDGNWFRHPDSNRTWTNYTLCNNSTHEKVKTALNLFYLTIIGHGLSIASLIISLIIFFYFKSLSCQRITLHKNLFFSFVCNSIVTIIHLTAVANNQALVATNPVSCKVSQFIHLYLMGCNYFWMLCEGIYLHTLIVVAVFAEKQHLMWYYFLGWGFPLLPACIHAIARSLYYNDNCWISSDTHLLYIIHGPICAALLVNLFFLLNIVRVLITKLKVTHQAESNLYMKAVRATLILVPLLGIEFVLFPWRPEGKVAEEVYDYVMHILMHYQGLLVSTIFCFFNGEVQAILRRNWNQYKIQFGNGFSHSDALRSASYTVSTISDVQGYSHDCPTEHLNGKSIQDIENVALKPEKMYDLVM
Sequence of CLR/RAMP1 (Q9JJ74 27-148): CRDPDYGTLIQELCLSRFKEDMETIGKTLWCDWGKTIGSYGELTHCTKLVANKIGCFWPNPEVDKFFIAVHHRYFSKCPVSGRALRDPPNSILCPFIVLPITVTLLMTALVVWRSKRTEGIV

HEK-CLR-RAMP1 cells [4] = test: CGRP-induced Ca2+ signaling, desensitization and resensitization; format: cell-based, human
Procedure, shortened: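 HEK-CLR-RAMP1 cells were loaded with Fura-2AM; [Ca2+]i read at 37°C. Single challenge used CGRP 30 nM. For desensitization/resensitization: CGRP 100 nM or vehicle (1 h, 37°C), wash, 0–6 h recovery, CGRP 30 nM rechallenge. Variants: SM-19712 10 μM (20–60 min preincubation, kept throughout); ECE-1 or non-targeting siRNA pools, 72 h; transient ECE-1a-d-GFP. Response given as % of vehicle-treated cells, n ≥ 3.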

SK-N-MC cells = test: CGRP-induced Ca2+ signaling, desensitization and resensitization; format: cell-based, human; conditions: challenge 100 nM
Procedure, shortened: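 SK-N-MC cells (endogenous CLR/RAMP1) were loaded with Fura-2AM for [Ca2+]i at 37°C. Single challenge used CGRP 100 nM. Desensitization: CGRP 100 nM or vehicle (1 h, 37°C), wash, CGRP-free recovery (4 h for resensitization), then CGRP 100 nM rechallenge. SM-19712 10 μM or DMSO was preincubated 20–60 min and kept throughout. Response was expressed as % of vehicle-treated cells.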

[5] = system: HEK-CLR-RAMP1 cells expressing ECE-1c-HSV; test: Cell surface ECE-1c-HSV by flow cytometry; format: cell-based, human; conditions: CGRP 100 nM, 30 min, 37°C
Procedure, shortened: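 HEK-CLR-RAMP1 cells transiently expressing ECE-1c-HSV were bound with goat anti-HSV (1 h, 4°C), washed, and exposed to CGRP 100 nM or vehicle (30 min, 37°C). They were then stained with FITC anti-goat (1:200, 1 h, 4°C) and analysed by flow cytometry. Secondary-only background was subtracted; surface signal was expressed relative to 4°C cells (100%).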

rhECE-1 = test: rhECE-1; conditions: human, 37°C, up to 720 min
HEK-AT1AR cells = test: Resensitization of ATII-induced Ca2+ signaling; format: cell-based, human; conditions: ATII 100 nM 1 h 37°C, wash, 2 h recovery, challenge 100 nM; unpublished data; mean ± SE
Procedure, shortened: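 HEK-AT1AR cells were exposed to ATII (100 nM) or vehicle for 1 h at 37°C, washed, and allowed to recover in agonist-free medium at 37°C. They were then rechallenged with ATII (100 nM) while [Ca2+]i was measured. The [Ca2+]i change is expressed as % of the vehicle-pretreated response. Inhibitor (10 μM) or DMSO was preincubated 20–60 min and kept in buffers throughout. Mean ± SE, n ≥ 3.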

[6] = peptide 250 μM, rhECE-1 83 nM, 37°C, HPLC

**Q.** How did the “Degradation of peptide by 83 nM rhECE-1 at pH 5.5 or 7.4” value (“Degradation … at pH 5.5 or 7.4” for short) [1, 6] turn out when NC(N)=NCCC[C@H](NC(=O)[C@H](Cc1ccccc1)NC(=O)[C@@H]1CCCN1C(=O)[C@H](CO)NC(=O)[C@H](Cc1ccccc1)NC(=O)CNC(=O)[C@@H]1CCCN1C(=O)[C@@H]1CCCN1C(=O)[C@@H](N)CCCN=C(N)N)C(=O)O [BK, bradykinin] (H-RPPGFSPFR-OH) was run?
**A.** Its value is “degraded BK at pH 5.5 and 7.4”.

**Q.** And the “pH dependence of the rate of degradation by rhECE-1” value ([1]; rhECE-1 83 nM, pH 5.5 versus pH 7.4, 37°C, HPLC)?
**A.** The value was “faster at pH 5.5”.

**Q.** Which “Effect on degradation of internalized 125I-His8-CGRP” value (HEK-CLR-RAMP1 cells [2]) does the source give for CO/C1=C\C(C)=C\[C@@H](C)[C@@H](O)[C@@H](C)C/C(C)=C/C=C/[C@H](OC)[C@@H]([C@@H](C)[C@@H](O)[C@H](C)[C@@]2(O)C[C@@H](O)[C@H](C)[C@@H](C(C)C)O2)OC1=O [bafilomycin A1] here?
**A.** Its value is “prevented degradation”.

**Q.** And the “Effect on localization of CLR (RAMP1) and β-arrestin2 during recovery” value [3]?
**A.** Its value is “caused retention of CLR, RAMP1, and β-arrestin2 in endosomes for up to 4 h recovery”.

**Q.** And the “Effect on desensitization of BK-induced Ca2+ signaling” value (HEK cells; bafilomycin A1 0.15 or 1 μM)?
**A.** The value was “had no effect”.

**Q.** And the “Effect on resensitization of BK-induced Ca2+ signaling” value (HEK cells; bafilomycin A1 0.15 or 1 μM, 0–120 min recovery)?
**A.** Its value is “had no effect”.

**Q.** CC(C)C[C@H](NP(=O)(O)O[C@@H]1O[C@@H](C)[C@H](O)[C@@H](O)[C@H]1O)C(=O)N[C@@H](Cc1c[nH]c2ccccc12)C(=O)O [phosphoramidon] was tested. Which “Effect on response to a single BK challenge ([Ca2+]i)” value (HEK cells) did it give?
**A.** The value was “did not affect responses to a single BK challenge”.

**Q.** Which “Effect on response to a single BK challenge ([Ca2+]i)” value (HEK cells) does the source give for O=C(O)CNC(=O)C(CS)Cc1ccccc1 (centres unmarked) [thiorphan] here?
**A.** The value was “did not affect responses to a single BK challenge”.

**Q.** What does the source list for Calcitonin gene-related peptide [CGRP]?
**A.** Bonds hydrolysed by rhECE-1 (major products separated by HPLC) ([1]; pH 5.5, products CGRP[15–26], CGRP[27–37], CGRP[1–24], CGRP[1–26]): Gly^14-Leu^15, Lys^24-Asp^25, and Asn^26-Phe^27; Degradation of peptide by rhECE-1 at endosomal pH 5.5 ([1]; peptide 250 μM, rhECE-1 83 or 415 nM, 37°C, 50 mM MES-KOH pH 5.5, 0–720 min, reversed-phase HPLC): degraded CGRP in a concentration-dependent manner; Degradation of peptide by rhECE-1 at extracellular fluid pH 7.4 ([1]; peptide 250 μM, rhECE-1, 37°C, 50 mM Tris-HCl pH 7.4, reversed-phase HPLC): minimal; Peptide bound to CLR/RAMP1 at endosomal pH 5.5 (CLR/RAMP1): ~20%; Desensitization of CGRP-induced Ca2+ signals by preincubation with agonist (HEK-CLR-RAMP1 cells [4]; CGRP 100 nM 1 h 37°C, 0 h recovery, challenge 30 nM): complete desensitization; Resensitization of responses to CGRP in cells with active ECE-1 (HEK-CLR-RAMP1 cells [4]; CGRP 100 nM 1 h, wash, 0–6 h recovery, challenge 30 nM): fully resensitized at 4–6 h recovery; Resensitization of CGRP-induced Ca2+ signaling, HEK cells expressing CLR/RAMP1 alone (control) (HEK-CLR-RAMP1 cells [4]; after 2 h recovery, mean ± SE): 33 ± 2%; Resensitization of CGRP-induced Ca2+ signaling, cells overexpressing ECE-1c (HEK-CLR-RAMP1 cells [4]; at 2 h recovery, mean ± SE): 75 ± 5%; Desensitization of responses to CGRP by preincubation with agonist (SK-N-MC cells; CGRP 100 nM 1 h 37°C): completely desensitized; Resensitization of responses to CGRP (SK-N-MC cells; after 4 h recovery, mean ± SE): 54 ± 5%; Effect on constitutive endocytosis of ECE-1c-HSV (cell surface ECE-1c) [5]: did not affect this endocytosis

**Q.** With “SCNTATCVTHRLAGLLSRSGGVVKDNFVPTNVGSEAF-NH2” as the molecule, how does the cleaved bond (rhECE-1) read?
**A.** The cleaved bond was “Gly14-Leu15, major; also recorded: Lys24-Asp25, major; also recorded: Asn26-Phe27, major”.

**Q.** How did the “Degradation … at pH 5.5 or 7.4” value [1, 6] turn out when “angiotensin (AT) I (DRVYIHPFHL; Angiotensin-1; UniProt P01019 25-34, looked up) [ATI]” was run?
**A.** The value was “degraded ATI under the same conditions”.

**Q.** How did the “Degradation … at pH 5.5 or 7.4” value [1, 6] turn out when “angiotensin II (DRVYIHPF; Angiotensin-2; UniProt P01019 25-32, looked up) [ATII]” was run?
**A.** The value was “no detectable degradation at up to 480 min”.

**Q.** Which “Resensitization of ATII-induced Ca2+ signaling at 2 h” value (HEK-AT1AR cells) does the source give for angiotensin II [ATII] here?
**A.** The value was 96 ± 3%.
